Data reported in ChEMBL document CHEMBL1240464, “Synthesis, structure and in vitro antibacterial activities of new hybrid disinfectants quaternary ammonium compounds: pyridinium and quinolinium stilbene benzenesulfonates” (2010).
The source made the active and inactive calls.

What was measured:
Format in all cases: functional, organism-based
Staphylococcus aureus = assay: Antibacterial activity against Staphylococcus aureus TISTR517 at up to 300 ug/ml after 8 to 12 hrs by colorimetric microdilution broth technique
Summary of the method: (§1)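 Broth microdilution in RPMI1640. Bacterial suspension in RPMI1640 is mixed with 1% Alamar Blue. Sample dissolved in DMSO at 25 mg/ml (stock) is added to the first row, then serially diluted two-fold down the plate to 128-fold. Plates are incubated at 37 °C for 8–12 h. MIC is the lowest concentration preventing the Alamar Blue change from blue to red. At least three repeats.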

Bacillus subtilis = assay: Antibacterial activity against Bacillus subtilis at up to 300 ug/ml after 8 to 12 hrs by colorimetric microdilution broth technique; summary of the method: as §1
Enterococcus faecalis [1] = assay: Antibacterial activity against Enterococcus faecalis TISTR459 at up to 300 ug/ml after 8 to 12 hrs by colorimetric microdilution broth technique; summary of the method: as §1
Pseudomonas aeruginosa = assay: Antibacterial activity against Pseudomonas aeruginosa at up to 300 ug/ml after 8 to 12 hrs by colorimetric microdilution broth technique; summary of the method: as §1
Salmonella typhi = assay: Antibacterial activity against Salmonella typhi at up to 300 ug/ml after 8 to 12 hrs by colorimetric microdilution broth technique; settings: Salmonella enterica subsp. enterica serovar Typhi
Summary of the method: (§2)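 Broth microdilution with a colorimetric read-out. Bacteria were suspended in RPMI1640 with 1% Alamar Blue. Compound was dissolved in DMSO as a 25 mg/ml stock and added to the first row, then serially halved to a 128-fold final dilution. Plates were incubated at 37 °C for 8–12 h. MIC was the lowest concentration preventing the blue-to-red indicator change. Each assay was run at least three times.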

Shigella sonnei = assay: Antibacterial activity against Shigella sonnei at up to 300 ug/ml after 8 to 12 hrs by colorimetric microdilution broth technique; summary of the method: as §1
Enterococcus faecalis [2] = assay: Antibacterial activity against vancomycin-resistant Enterococcus faecalis ATCC 51299 at up to 300 ug/ml after 8 to 12 hrs by colorimetric microdilution broth technique; summary of the method: as §2

Measured: MIC

CN(C)c1ccc(/C=C/c2cccc[n+]2C)cc1.Nc1ccc(S(=O)(=O)[O-])cc1
not listed: Enterococcus faecalis [2]
inactive: all other assays above

CCOc1ccc(/C=C/c2cccc[n+]2C)cc1
inactive: all assays above

CN(C)c1ccc(/C=C/c2cccc[n+]2C)cc1.O=S(=O)([O-])c1ccc(Br)cc1
inactive: all assays above

CCOc1ccc(/C=C/c2cccc[n+]2C)cc1.Nc1ccc(S(=O)(=O)[O-])cc1
inactive: all assays above

CCOc1ccc(/C=C/c2cccc[n+]2C)cc1.COc1ccc(S(=O)(=O)[O-])cc1
inactive: all assays above

CCOc1ccc(/C=C/c2cccc[n+]2C)cc1.O=S(=O)([O-])c1ccc(Br)cc1
not listed: Salmonella typhi | Shigella sonnei
inactive: all other assays above
